Source: PubChem
Only some compounds are listed: those with a hit (about 3.1% of all), similar ones and a draw of the others.
KCNQ1 act – potentiates or activates the human KCNQ1 potassium channel; P51787; CHO-K1 KCNQ1, thallium flux FluxOR fluorescence; hits give high values; B-score at 10 µM; 310,000 tested, 0.35% active; AID 2648;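 active = fluorescence ratio B-score, a plate-corrected score, at least three library SD, with initial intensity B-score within 5 SD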
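Schedule – 37 °C overnight plating, 90-min dark dye load, 20-min compound pretreatment · System – stable KCNQ1 CHO-K1 line · Probe or stimulus – thallium- and potassium-containing depolarizing buffer · Measured by – kinetic FluxOR fluorescence, 10 s baseline plus 110 s post-stimulus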
KCNK3 inh – human KCNK3 channel inhibition, primary screen; O14649; CHO-KCNK3 thallium flux, FluxOR fluorescence; hits give low values; B-score at 10 µM; 340,000 tested, 0.84% active; AID 602410;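 active = B-score under library mean minus 4 SD, starting fluorescence ratio at most library mean plus 5 SD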;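 also: more negative B-score means stronger inhibition of thallium flux through KCNK3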
Target sequence (O14649 whole entry, looked up): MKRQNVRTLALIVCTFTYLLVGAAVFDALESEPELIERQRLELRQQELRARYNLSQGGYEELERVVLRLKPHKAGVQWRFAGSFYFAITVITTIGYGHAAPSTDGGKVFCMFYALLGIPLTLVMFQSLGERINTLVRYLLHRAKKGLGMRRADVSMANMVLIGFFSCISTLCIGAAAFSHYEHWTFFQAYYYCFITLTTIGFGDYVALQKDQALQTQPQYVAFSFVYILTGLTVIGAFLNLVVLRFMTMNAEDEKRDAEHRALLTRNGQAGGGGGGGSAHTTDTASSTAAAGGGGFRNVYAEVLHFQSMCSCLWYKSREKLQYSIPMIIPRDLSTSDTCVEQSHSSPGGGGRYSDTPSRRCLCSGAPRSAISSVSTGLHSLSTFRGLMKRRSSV
hERG rescue – hERG (human) protection from proarrhythmic block | CHO-hERG, FluxOR thallium flux, dofetilide IC70 present | activation (rescue from dofetilide block), less the hit threshold, % at 10 µM | 310,000 tested, 0.51% active | AID 1511;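 active = activation above the mean of controls blocked by dofetilide plus 5 SD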;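 also: thallium influx through hERG after potassium depolarization seen as dye fluorescence rise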
KCNK9 inh – human KCNK9 channel inhibition; Q9NPC2; HEK293 KCNK9, FluxOR thallium flux fluorescence; hits give low values; AID 488922; 310,000 tested, 1.2% active; B-score at 10 µM;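 active = ratio B-score over 3 SD below the library mean, with starting fluorescence within 5 SD of its mean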;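 also: negative B-score means less thallium flux so channel inhibition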
KCNQ1 block – blocks the human KCNQ1 potassium channel; CHO-K1 KCNQ1, FluxOR thallium flux fluorescence; hits give high values; P51787; 310,000 tested, 1.3% active; AID 2642; B-score at 10 µM;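 active = compounds whose thallium flux B-score, printed positive for inhibition, exceeds three library SD while starting fluorescence stays within three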;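 also: channel opened by potassium depolarization with thallium stimulus after 20 min compound exposure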
KCNK3 inh conf – confirmation of human KCNK3 two-pore domain potassium channel inhibitors; AID 651638; ratio percent of control, % at 10 µM; CHO-KCNK3 thallium flux, FluxOR fluorescence; 0% buffer, 100% carvedilol maximal block; 2,400 tested, 99% active; shares compounds with KCNK3 inh;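 active = ratio percent of control, averaged over triplicates, above buffer control mean plus 5 SD, cut at about 64% in these data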;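 also: ratio is the fluorescence rise from min to max over baseline after thallium stimulus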
KCNK3 uninduced – KCNK3 inhibitor counter-screen hit in non-induced cells; non-induced KCNK3 parental cells, FluxOR thallium flux; hits give low values; shares compounds with KCNK3 inh; thallium flux ratio (lower = more inhibition) at 10 µM; 2,400 tested, 40% active;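 active = thallium flux ratio, averaged over three wells, more than 5 SD below the buffer control mean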;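 also: host cells are CHO cells without KCNK3 induction; ratio is peak minus trough fluorescence over baseline then normalized to buffer controls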
Active calls of the source: *; i = inactive; / = not tested or not shown.

SMILES	KCNQ1 act	KCNK3 inh	hERG rescue	KCNK9 inh	KCNQ1 block	KCNK3 inh conf	KCNK3 uninduced
COc1ccc(Cl)cc1-n1c(=S)sc2c(=O)[nH]c(SCC(=O)C(C)(C)C)nc21	i	-9.03*	-16.0	i	i	88.3*	0.141*
C/C(=N\Nc1cc(C)nc(-c2ccccc2O)n1)c1ccccc1O	i	-9.07*	-21.4	i	10*	105.7*	i
Cc1ccc(NC(=O)CN2C(=O)NC(C)(c3ccccc3)C2=O)c(C)c1 (stereo unspecified)	i	-10.6*	-1.3	i	i	85.3*	i
COc1ccc(N(CC(=O)NCCSCc2ccco2)S(=O)(=O)c2ccccc2)cc1Cl	i	-10.1*	-3.1	i	i	106.0*	i
Cc1cc(N/N=C/c2ccccc2)nc(NCc2ccccc2)n1	i	i	-3.6	i	i	/	/
CCn1nnc2cc(C(=O)Nc3cc(Cl)ccc3C)ccc21	/	i	/	/	/	/	/
CN(CC(=O)Nc1ccc(F)cc1)C(=O)CN1C(=O)c2ccccc2C1=O	/	i	/	/	/	/	/
Cc1cccc(C)c1OCC(=O)Nc1ccccc1N1CCCCC1	i	-9.32*	-20.9	-7.6*	i	114.0*	i
COc1ccc(/C(C)=N/N2C(=O)c3ccccc3NC2c2ccc(O)c(OC)c2)cc1 (stereo unspecified)	i	-9.26*	-12.1	i	i	99.3*	i
O=C(CC(c1ccccc1)c1ccccc1O)NCc1ccco1 (stereo unspecified)	i	i	-8.9	i	i	/	/
COc1ccc(/C=C2\COc3ccccc3C2=O)c(OC)c1	i	-9.6*	-11.8	i	i	121.3*	i
COc1cc(C(=O)Nc2cccc(-c3nnc(-c4ccco4)o3)c2)ccc1OC(C)=O	i	-9.52*	-13.7	i	i	113.3*	i
O=C(N/N=C/c1cc(Cl)c(O)c(Cl)c1)c1cc2c(ccc3ccccc32)o1	i	-11.1*	-28.4	i	12*	101.0*	0.152*
Cc1ccc(C)c(OCc2cc(C(=O)N3C[C@@H](C)O[C@@H](C)C3)no2)c1	i	i	-10.6	i	i	/	/
COc1cc(C(=O)OC(C)C(=O)NC(=O)NC2CCCCC2)ccc1OC(F)F (stereo unspecified)	/	i	/	/	/	/	/
O=C(Nc1cccc(/C=C/c2ccccn2)c1)c1cc(Cl)ccn1	i	-9.44*	-14.7	i	i	109.3*	i
N#C/C(=C\c1ccc(N2CCOCC2)o1)c1ccccc1	i	-9.05*	-16.2	i	i	144.0*	0.081*
COc1ccc(/C=C2\CCCC3C2=NN(C(=O)CSc2ncn[nH]2)C3c2ccc(OC)cc2)cc1 (stereo unspecified)	i	i	-10.6	i	i	/	/
FC(F)(F)c1cnc(COc2ccc(Cl)cc2Cl)c(Cl)c1	i	-9.65*	-2.5	i	i	102.3*	i
CC(CCc1ccc(O)cc1)NCCC(c1ccccc1)c1ccccc1 (stereo unspecified)	i	i	-21.8	i	i	/	/
Cc1cc(=O)n2nc(N3CCCC3C(=O)Nc3ccc(C(C)C)cc3)sc2n1 (stereo unspecified)	i	i	-8.9	i	i	/	/
O=C1c2cc(O)cc(O)c2C(=O)c2c1cc(O)c([C@@H](CO)CCO)c2O	i	i	-21.1	i	i	/	/
COc1ccc(Cl)cc1NC(=O)CN(C)C(=O)c1sc2ccccc2c1Cl	/	-12.2*	/	/	/	111.7*	i
Cc1nn2c(NCCCn3ccnc3)cc(C(C)C)nc2c1-c1ccccc1	i	-11.9*	-19.1	i	i	114.7*	0.143*
CCc1nc(SCc2ccc(Cl)cc2)n[nH]1	i	i	-7.0	i	i	/	/
SMILES	KCNQ1 act	KCNK3 inh	hERG rescue	KCNK9 inh	KCNQ1 block	KCNK3 inh conf	KCNK3 uninduced
CCOC(=O)c1sc(NC(=O)CSc2nnc(-c3ccco3)n2CC)c(C(=O)OCC)c1C	i	-11.8*	1.1	i	i	98.3*	i
O=C(CSc1n[nH]c(-c2cccs2)n1)N1CCOCC1	/	i	/	/	/	/	/
O=S(=O)(Nc1cccc2ccccc12)c1ccccc1	i	i	-10.3	i	i	/	/
Cc1ccc(Cc2cc(-c3ccc(C)cc3)n[nH]c2=O)cc1	i	i	-9.1	i	i	/	/
O=C(Nc1ccc2nccnc2c1)Nc1ccccc1Cl	i	i	-8.9	i	i	/	/
CCOC(=O)C1=C(Cc2ccc(C)cc2)C(=O)c2ccccc2C1=O	i	/	2.9	i	i	/	/
CC(C)Oc1cccc(C(=O)C2CCCN(Cc3ccc4nonc4c3)C2)c1 (stereo unspecified)	i	-11.6*	-9.2	i	i	127.0*	0.141*
O=C(Nc1nnc(Cc2ccccc2)s1)c1ccco1	i	i	1.3	i	i	/	/
COC(=O)C1CCc2c(ccc3c2CCCC3)C1=O (stereo unspecified)	/	i	/	/	/	/	/
O=C(Nc1nc(-c2cccs2)cs1)c1ccc(Cl)s1	i	-23.5*	3.7	i	i	86.3*	i
O=[N+]([O-])c1cc(C(F)(F)F)ccc1NCC1CCCO1 (stereo unspecified)	i	-9.69*	-0.2	i	i	70.3*	i
O=C(Cc1cccc2ccccc12)Nc1ccc(OC(F)F)c(Cl)c1	i	i	-0.9	i	i	/	/
Cc1ccc(NC(=O)CSc2nc(=O)n(CCN(C)C)c3c2CCCC3)cc1Cl	i	-10*	-10.6	i	i	68.3*	i
O=C(CSc1nc2ccccc2c(=O)n1-c1ccccc1)N/N=C/C=C/c1ccccc1[N+](=O)[O-]	i	-9.13*	-16.0	i	i	100.3*	i
Cc1ccsc1/C=N/NC(=O)c1cccs1	i	i	-2.1	i	i	/	/
C=CCn1c(NC(C)c2cc(Cl)ccc2O)nc2ccccc21 (stereo unspecified)	i	-11.9*	-5.7	-6.63*	i	122.0*	0.143*
O=C(CCNC(=O)c1ccccc1Cl)Nc1ccccc1N1CCCC1	i	i	-5.6	i	i	/	/
CC(=O)Nc1ccc(Nc2cc(C)nc3c(-c4ccccc4)c(C)nn23)cc1	i	i	-6.0	i	i	/	/
COc1ccc(-c2[nH]ncc2N=Nc2ccccc2)cc1	i	-9.22*	-9.8	i	i	88.3*	i
CCOc1ccc(/C(C)=N/NC(=O)c2nnn(-c3nonc3N)c2-c2cccs2)cc1	i	i	-2.5	i	i	/	/
